What was measured:
BE [1] = test: In vitro cytotoxicity against BE cell line; format: functional, Homo sapiens
Procedure, shortened: (§1)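 Continuous-exposure MTT assay at 600 cells/well. HT29 (colon) and H460 (large-cell lung) express high DTD; H596 (lung) and BE (colon) lack detectable DTD activity. Absorbance was read at 540 and 640 nm after 5 days, and growth inhibition was plotted against concentration. Triplicates at each concentration, on at least two occasions.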

[2] = Rate of reduction by human BE cell extract; format: functional
Procedure, shortened: (§2)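 Extract from 2 × 10⁷ BE cells in 2 mL PBS, sonicated and centrifuged to remove debris. Quinone at 100 µM in PBS with acetylated cytochrome c (100 µM) and NADPH (200 µM). Reduction was followed through cytochrome c reduction.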

[3] = target: NAD(P)H dehydrogenase [quinone] 1 (Homo sapiens) (UniProt P15559); test: Rate of reduction by human recombinant DTD; format: functional
Procedure, shortened: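 Human recombinant DTD (specific activity 653 µmol/min/mg protein) with quinone at 50 µM in 50 mM Tris-HCl, pH 7.4. Reduction was followed through the coupled reduction of 70 µM cytochrome c.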

NCI-H596 = test: In vitro cytotoxicity against H596 cell line; format: functional, Homo sapiens; procedure, shortened: as §1
NCI-H460 = test: In vitro cytotoxicity against H460 cell line; format: functional, Homo sapiens; procedure, shortened: as §1
HT-29 = test: In vitro cytotoxicity against HT-29 cell line; format: functional, Homo sapiens; procedure, shortened: as §1
Nucleic Acid [4] = test: Ability to produce interstrand cross-links in the plasmid DNA at 100 uM concentration; format: functional
Procedure, shortened: (§3)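 Stocks were 10 mM in DMSO. DNA was ethanol-precipitated, denatured in 30% DMSO at 90 °C for 2 min and run on 0.8% agarose gels at 40 V for 16 h. Cross-linked versus single-stranded DNA was read by autoradiography.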

Nucleic Acid [5] = test: Ability to produce interstrand cross-links in the plasmid DNA at 10 uM concentration; format: functional; procedure, shortened: as §3
BE [6] = test: Rate of reduction by human BE cell extract; Not Detected; format: functional, cell-based; procedure, shortened: as §2

Chain of NAD(P)H dehydrogenase [quinone] 1 (Homo sapiens) (P15559 whole entry): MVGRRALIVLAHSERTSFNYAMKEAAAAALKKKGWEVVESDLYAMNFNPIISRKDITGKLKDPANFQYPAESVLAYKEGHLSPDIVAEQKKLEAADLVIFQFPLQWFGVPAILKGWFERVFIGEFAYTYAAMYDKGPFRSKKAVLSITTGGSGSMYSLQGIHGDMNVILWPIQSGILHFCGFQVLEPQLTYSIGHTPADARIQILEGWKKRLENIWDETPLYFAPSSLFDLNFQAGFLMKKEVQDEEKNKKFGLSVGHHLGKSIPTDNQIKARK

Structure (SMILES) | Cytotoxicity (BE [1]) | Rate of reduction [2] | Rate of reduction [3] | Cytotoxicity (NCI-H596) | Cytotoxicity (NCI-H460) | Cytotoxicity (HT-29) | Activity (Nucleic Acid [4]) | Activity (Nucleic Acid [5]) | Rate of reduction (BE [6])
CC1=C(N2CC2)C(=O)C(C(C)C)=C(N2CC2)C1=O | 1300 nM | 1.1 nM/min/mg | 2.7 µM/min/mg | 1230 nM | 3.6 nM | 33 nM | 87.8% | 28.1% | –
CC(C)C1=C(N2CC2)C(=O)C(C(C)C)=C(N2CC2)C1=O | 3130 nM | – | 0.22 µM/min/mg | 2620 nM | 170 nM | 2740 nM | 0% | 0% | Not detected
O=C1C=C(N2CC2)C(=O)C=C1N1CC1 | 10.2 nM | 25.3 nM/min/mg | 35.6 µM/min/mg | 12.9 nM | 4.6 nM | 5.1 nM | 100% | 100% | –
CCCC1=C(N2CC2)C(=O)C(CCC)=C(N2CC2)C1=O | 590 nM | 1.7 nM/min/mg | 1 µM/min/mg | 1290 nM | 20.1 nM | 58.2 nM | 95.6% | 16.4% | –
CC1=C(N2CC2)C(=O)C(C)=C(N2CC2)C1=O | 25.9 nM | 9.2 nM/min/mg | 21 µM/min/mg | 48.8 nM | 0.77 nM | 3.4 nM | 100% | 79.8% | –
CCCC1=C(N2CC2)C(=O)C(C)=C(N2CC2)C1=O | 67 nM | 3.4 nM/min/mg | 7.9 µM/min/mg | 228 nM | 3.3 nM | 5.5 nM | 100% | 58.4% | –
CCC1=C(N2CC2)C(=O)C(C)=C(N2CC2)C1=O | 84 nM | 4 nM/min/mg | 12.5 µM/min/mg | 98.5 nM | 1.6 nM | 3.9 nM | 100% | 69% | –
CCC1=C(N2CC2)C(=O)C(CC)=C(N2CC2)C1=O | 290 nM | 2.3 nM/min/mg | 3 µM/min/mg | 1160 nM | 4.1 nM | 21.8 nM | 100% | 60.9% | –

Reference: ChEMBL document CHEMBL1132246, “Cross-linking and sequence-specific alkylation of DNA by aziridinylquinones. 3. Effects of alkyl substituents” (1999)
